Data from ChEMBL document CHEMBL5154633 (J Med Chem, 2022).
Active and inactive are the calls of the source. The calls are words filed in the database; no cut-off is given here.

Columns and labels:
[1] = Half life in human plasma at 3 to 225 mg, iv administered as 2 hr infusion; assay type: ADME, organism-based; conditions: dose 3-225 mg
SARS-CoV-2 [2] = assay: Antiviral activity against SARS-COV 2 infected in human Caco-2 cells assessed as inhibition of viral replication after 48 hrs by qRT-PCR analysis; assay type: functional, organism-based; conditions: Severe acute respiratory syndrome coronavirus 2, Caco-2, 48 h
[3] = AUC in human plasma at 3 to 225 mg, iv administered as 2 hr infusion; assay type: ADME, organism-based; parameters: time 2 hrs, route iv; conditions: dose 3-225 mg
SARS-CoV-2 [4] = assay: Antiviral activity against SARS-COV 2 infected in human Calu-3 cells assessed as inhibition of viral replication after 48 hrs by qRT-PCR analysis; assay type: functional, organism-based; conditions: Severe acute respiratory syndrome coronavirus 2, Calu-3, 48 h
SARS-CoV-2 [5] = assay: Antiviral activity against SARS-COV 2 infected in African green monkey Vero E6 cells assessed as inhibition of viral replication after 48 hrs by qRT-PCR analysis; assay type: functional, organism-based; conditions: Severe acute respiratory syndrome coronavirus 2, Vero C1008, 48 h
[6] = Oral bioavailability in Sprague-Dawley rat at 30 mg/kg measured over 48 hrs by HPLC/MS analysis; assay type: ADME, organism-based; conditions: in vivo
Calu-3 = assay: Cytotoxicity against human Calu-3 cells assessed as reduction in cell viability upto 50 uM measured for 48 hrs by CCK8 assay; assay type: toxicity, cell-based; conditions: calu-3, 48 h
Method in brief: (§1)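 Vero E6, Calu-3 or Caco-2 cells were seeded at 20 000/well. They were exposed to 0, 0.01, 0.1, 1, 5, 10 or 50 μM compound for 48 h, and viability was read by CCK-8.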

Caco-2 = assay: Cytotoxicity against human Caco-2 cells assessed as reduction in cell viability upto 50 uM measured for 48 hrs by CCK8 assay; assay type: toxicity, cell-based; conditions: caco-2, 48 h; method in brief: as §1
SARS-CoV-2 [7] = assay: Antiviral activity against SARS-CoV-2 infected in AAV-human ACE2 transduced BALB/c mouse assessed as viral clearance in lungs at 25 mg/kg/day, ip administered 1 day prior to viral infection and measured after 2 days post infection by focus forming assay; assay type: functional, organism-based; conditions: Severe acute respiratory syndrome coronavirus 2, time 3.0 day
Murine hepatitis virus [8] = assay: Antiviral activity against MHV-A59 infected in BALB/c mouse assessed as improvement in survival at 100 mg/kg, ip administered at 0.5 hrs post infection followed by 50 mg/kg administered daily measured upto 14 days; assay type: functional; conditions: time <= 14 day
Method in brief: (§2)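 Male SPF BALB/c mice, 3–4 weeks old, were inoculated intranasally with 30 μL MHV-A59 in PBS (TCID50 10^-7.125/100 μL). They received 100 mg/kg IG or IP at 0.5 hpi, then 50 mg/kg once daily for the next 4 d. Untreated infected controls received PBS. Survival was followed for 14 d, N = 8 per group.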

Murine hepatitis virus [9] = assay: Antiviral activity against MHV-A59 infected in BALB/c mouse assessed as improvement in survival at 100 mg/kg, ig administered at 0.5 hrs post infection followed by 50 mg/kg administered daily measured upto 14 days; assay type: functional; conditions: time <= 14 day; method in brief: as §2
[10] = Tmax in Sprague-Dawley rat at 30 mg/kg, iv measured over 48 hrs by HPLC/MS analysis; assay type: ADME, organism-based; conditions: in vivo
[11] = Cmax in Sprague-Dawley rat at 30 mg/kg, iv measured over 48 hrs by HPLC/MS analysis; assay type: ADME, organism-based; parameters: dose 30 mg/kg, time 48 hrs, route iv; conditions: in vivo
Vero C1008 = assay: Cytotoxicity against African green monkey Vero cells assessed as reduction in cell viability upto 50 uM measured for 48 hrs by CCK8 assay; assay type: toxicity, cell-based; conditions: chlorocebus sabaeus, vero c1008, 48 h; method in brief: as §1
[12] = Tmax in Sprague-Dawley rat at 30 mg/kg, ig measured over 48 hrs by HPLC/MS analysis; assay type: ADME, organism-based; conditions: in vivo, po
Murine hepatitis virus [13] = assay: Antiviral activity against MHV-A59 infected in BALB/c mouse assessed as reduction in viral titer in liver at 100 mg/kg, ig administered at 0.5 hrs post infection followed by 50 mg/kg administered daily measured upto 14 days by qRT-PCR analysis; assay type: functional; parameters: scale not given: the % may be the effect or the level left; conditions: time <= 14 day
Method in brief: (§3)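 Male BALB/c mice were infected intranasally with MHV-A59 and dosed 100 mg/kg IG or IP at 0.5 hpi, then 50 mg/kg daily. Three mice per group were killed at 3 dpi. Liver RNA was extracted and viral load quantified by qRT-PCR against PBS-treated infected controls.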

[14] = Toxicity in BALB/c mouse infected with MHV-A59 assessed as change in body weight at 100 mg/kg, ip administered at 0.5 hrs post infection followed by 50 mg/kg administered daily measured upto 14 days; assay type: organism-based; conditions: in vivo, 336 h, time < 14 day
Method in brief: (§4)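 MHV-A59-infected male BALB/c mice (3–4 weeks) were dosed 100 mg/kg IG or IP at 0.5 hpi, then 50 mg/kg daily for 4 d. Uninfected drug-treated and PBS-only groups served as controls. Body weight was recorded daily for 14 d, N = 8 per group.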

[15] = AUC(0 to t) in Sprague-Dawley rat at 30 mg/kg, ig measured over 48 hrs by HPLC/MS analysis; assay type: ADME, organism-based; parameters: dose 30 mg/kg, time 48 hrs, route ig; conditions: in vivo, po
[16] = Toxicity in BALB/c mouse infected with MHV-A59 assessed as change in body weight at 100 mg/kg, ig administered at 0.5 hrs post infection followed by 50 mg/kg administered daily measured upto 14 days; assay type: organism-based; conditions: in vivo, po, 336 h, time < 14 day; method in brief: as §4
[17] = Toxicity AAV-human ACE2 transduced BALB/c mouse infected with SARS-COV2 assessed as loss of body weight at 25 mg/kg/day, ip administered 1 day prior to viral infection and treated for 8 days; assay type: organism-based; conditions: in vivo, 192 h, time 8 day
[18] = AUC(0 to t) in Sprague-Dawley rat at 30 mg/kg, iv measured over 48 hrs by HPLC/MS analysis; assay type: ADME, organism-based; parameters: dose 30 mg/kg, time 48 hrs, route iv; conditions: in vivo
Murine hepatitis virus [19] = assay: Antiviral activity against MHV-A59 infected in BALB/c mouse assessed as reduction in viral titer in liver at 100 mg/kg, ip administered at 0.5 hrs post infection followed by 50 mg/kg administered daily measured upto 14 days by qRT-PCR analysis; assay type: functional; parameters: scale not given: the % may be the effect or the level left; conditions: time <= 14 day; method in brief: as §3

## CCC(CC)COC(=O)[C@H](C)N[P@](=O)(OC[C@H]1O[C@@](C#N)(c2ccc3c(N)ncnn23)[C@H](O)[C@@H]1O)Oc1ccccc1
[1]
  half-life: < 60 min
SARS-CoV-2 [2]
  IC50: 580 nM
[3]
  AUC at 2 h: 1590 ng·h/mL
SARS-CoV-2 [4]
  IC50: 650 nM
SARS-CoV-2 [5]
  IC50: 1350 nM

## N#C[C@@]1(c2ccc3c(N)ncnn23)O[C@H](CO)[C@@H](O)[C@H]1O [GS-441524]
[6]
  bioavailability: 4.84%
Calu-3
  Activity: Non-Toxic
Caco-2
  Activity: Non-Toxic
SARS-CoV-2 [7]
  Activity: Active
Murine hepatitis virus [8]
  Activity: 100%
Murine hepatitis virus [9]
  Activity: 100%
[10]
  Tmax: 6 min
SARS-CoV-2 [2]
  IC50: 3620 nM
[11]
  Cmax: 164 µg/mL
Vero C1008
  Activity: Non-Toxic
[3]
  AUC at 2 h: 2230 ng·h/mL
[12]
  Tmax: 56.4 min
Murine hepatitis virus [13]
  Activity: 99.9%
[14]
  Activity: Toxic
[15]
  AUC(0-t) at 48 h: 28700 ng·h/mL
SARS-CoV-2 [4]
  IC50: 3210 nM
[16]
  Activity: Toxic
[17]
  Activity: Non-Toxic
SARS-CoV-2 [5]
  IC50: 700 nM
[18]
  AUC(0-t) at 48 h: 592000 ng·h/mL
Murine hepatitis virus [19]
  Activity: 99.9%
